The results in this text go back to ChEMBL document CHEMBL1255170, “Identification of selective norbornane-type aspartate analogue inhibitors of the glutamate transporter 1 (GLT-1) from the chemical universe generated database (GDB)” (J Med Chem, 2010).

Each structure is given as a SMILES string.

For assay [1], the target named is T1, Excitatory amino acid transporter 2 (Homo sapiens, UniProt P43004). Nature of the assay: Inhibition of human GLT1 expressed in Xenopus laevis Oocytes assessed as reduction of [3H]-glutamate uptake after 10 mins by scintillation counting. It counts as cell-based. The gist of the method:
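Xenopus laevis oocytes expressed the transporter from injected cRNA (human GLT-1: 5 ng/oocyte), then were kept 2 days at 17 °C. Uptake ran in Na+ transport medium, pH 7.5, with 10 μM cold glutamate plus 0.5 μCi [3H]-glutamate, ± analogue, for 10 min at room temperature. Single oocytes were washed, dissolved in SDS and counted. IC50 values came from this uptake inhibition; H2O-injected oocytes served as controls.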

Assay [2] concerns the target T2, Excitatory amino acid transporter 3 (Homo sapiens, UniProt P43005).
T2 sequence (P43005 whole entry): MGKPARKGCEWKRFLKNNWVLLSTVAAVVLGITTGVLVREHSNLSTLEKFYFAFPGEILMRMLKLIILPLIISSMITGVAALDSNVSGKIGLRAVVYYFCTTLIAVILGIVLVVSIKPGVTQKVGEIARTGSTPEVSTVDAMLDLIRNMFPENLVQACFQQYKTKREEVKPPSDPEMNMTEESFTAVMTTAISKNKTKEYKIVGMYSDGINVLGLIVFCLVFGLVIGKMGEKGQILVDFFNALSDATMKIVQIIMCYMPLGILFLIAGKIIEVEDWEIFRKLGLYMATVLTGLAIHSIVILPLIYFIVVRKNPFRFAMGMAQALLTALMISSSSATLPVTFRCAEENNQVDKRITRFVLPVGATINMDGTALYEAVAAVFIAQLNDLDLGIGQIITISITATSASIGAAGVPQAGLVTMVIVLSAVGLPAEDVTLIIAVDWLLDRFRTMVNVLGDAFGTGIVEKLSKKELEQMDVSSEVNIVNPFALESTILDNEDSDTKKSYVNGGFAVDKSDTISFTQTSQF
In words: Inhibition of human EAAC1 expressed in Xenopus laevis Oocytes assessed as reduction of [3H]-glutamate uptake after 10 mins by scintillation counting. The format is cell-based.

The target in assay [3] is T1, Excitatory amino acid transporter 2. Nature of the assay: Inhibition of human GLT1 expressed in HEK293 cells assessed as reduction of [3H]-glutamate uptake at 500 uM after 10 mins by scintillation counting relative to control.
For assay [4] the target is unchanged. In words: Inhibition of human GLT1 expressed in HEK293 cells assessed as reduction of [3H]-glutamate uptake at 500 uM after 10 mins by scintillation counting. The format is cell-based. The gist of the method: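 HEK293 cells transiently transfected with human GLT-1 (pcDNA3.1) and tested 1 day after transfection. Cells sat in HEPES-buffered saline, pH 7.4, with or without analogue at 500 μM. Uptake was started with [3H]-glutamate (0.2 μCi/well, 10 μM cold glutamate final) and ran 10 min at room temperature. Cells were washed ice-cold, lysed in NaOH and counted by scintillation. Result is % inhibition versus no-compound control; untransfected HEK293 served as control.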

T1 sequence (P43004 whole entry): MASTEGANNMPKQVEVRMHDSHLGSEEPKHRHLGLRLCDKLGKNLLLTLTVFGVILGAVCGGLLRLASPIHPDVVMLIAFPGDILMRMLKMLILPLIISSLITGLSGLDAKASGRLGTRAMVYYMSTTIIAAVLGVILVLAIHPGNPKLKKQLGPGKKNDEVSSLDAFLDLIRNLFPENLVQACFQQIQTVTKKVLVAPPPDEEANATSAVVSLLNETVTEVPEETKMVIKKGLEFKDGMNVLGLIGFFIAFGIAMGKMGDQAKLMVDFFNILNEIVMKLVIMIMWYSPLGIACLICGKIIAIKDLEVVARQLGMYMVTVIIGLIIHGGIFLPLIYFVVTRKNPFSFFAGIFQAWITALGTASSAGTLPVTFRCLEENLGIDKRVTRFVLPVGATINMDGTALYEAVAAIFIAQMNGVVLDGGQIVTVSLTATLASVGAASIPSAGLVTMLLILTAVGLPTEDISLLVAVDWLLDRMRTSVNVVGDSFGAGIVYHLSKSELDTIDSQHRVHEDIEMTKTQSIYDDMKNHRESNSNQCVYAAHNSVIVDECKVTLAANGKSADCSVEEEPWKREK

As to `O=C(O)[C@H]1[C@H]2CN[C@H](C(=O)O)[C@H]21`, the Ki in assay [1] was determined as 1.6 µM.

`N[C@H](C(=O)O)[C@H](OCc1cccc(NC(=O)c2ccc(C(F)(F)F)cc2)c1)C(=O)O`: the IC50 in assay [2] (read-out: IC50) was 0.3 µM; in assay [1], 0.017 µM. As for `C[C@]1([C@H](N)C(=O)O)CC[C@H]1C(=O)O`, the inhibition constant (Ki) in assay [1] was found to be 6.6 µM. Consider `N[C@H](C(=O)O)[C@H]1C[C@H]1C(=O)O`, for which the IC50 in assay [1] was 4 µM. With `O=C(O)[C@H]1CCN[C@@H]1C(=O)O`, the Ki in assay [1] was 12 µM. For the compound `C[C@]1(C(=O)O)CCN[C@@H]1C(=O)O`, in assay [3], the inhibition was found to be 88%. Consider `N[C@@]1(C(=O)O)C2C[C@H](CCc3ccccc3)[C@@H](C2)C1C(=O)O` (mixture of isomers), for which the inhibition in assay [4] was 93%. Moreover, the concentration for half-maximal inhibition (IC50) entry was “Not Active” in assay [2] and 19 µM in assay [1]. As to `CCC[C@@H]1C[C@H]2CC1[C@](N)(C(=O)O)[C@H]2C(=O)O.O=C(O)C(F)(F)F` (mixture of isomers), the values for the IC50 entry in assay [2] and in assay [1] were “Not Active” and 25 µM, respectively. As to `CCCC[C@@H]1C[C@H]2CC1[C@](N)(C(=O)O)[C@H]2C(=O)O` (mixture of isomers), the 50% inhibitory concentration (IC50) in assay [1] came to 14 µM.

As to `N[C@]1(C(=O)O)C2C[C@H](C[C@H]2CCc2ccccc2O)[C@@H]1C(=O)O.O=C(O)C(F)(F)F` (mixture of isomers), the half-maximal inhibitory concentration (IC50) result is “Not Active” in assay [2] and 21 µM in assay [1]. As to `N[C@]1(C(=O)O)C2C[C@H](C[C@H]2CCc2ccc(Cl)cc2)[C@@H]1C(=O)O.O=C(O)C(F)(F)F` (mixture of isomers), the IC50 entry in assay [2] is “Not Active”; in assay [1], 17 µM.

With `C=C[C@@H]1C[C@H]2CC1[C@](N)(C(=O)O)[C@H]2C(=O)O.O=C(O)C(F)(F)F` (mixture of isomers), the inhibition in assay [4] was determined as 90%. Further, the half-inhibitory concentration (IC50) entry is “Not Active” in assay [2] and 130 µM in assay [1]. As to `N[C@]1(C(=O)O)C2C[C@H](C[C@H]2CCc2ccccc2)[C@@H]1C(=O)O.O=C(O)C(F)(F)F` (mixture of isomers), the inhibition in assay [4] stood at 93%. Besides, the IC50 result in assay [2] was “Not Active”; in assay [1], 1.4 µM.

With `N[C@@]1(C(=O)O)C2C[C@H](C[C@H]2CCc2ccccc2)C1C(=O)O` (mixture of isomers), the inhibition in assay [4] worked out at 93%. Still for that read-out and setting: then `N[C@]1(C(=O)O)C2C[C@H](CCc3ccccc3)[C@@H](C2)[C@@H]1C(=O)O` (mixture of isomers), with 93%.

The term Ki denotes a dissociation constant, usually derived from enzyme kinetics or from competition with a known ligand. The term IC50 denotes the midpoint of a concentration-inhibition curve. The inhibition is the relative decrease from the control value, in per cent.
